System: MS2 coat protein
Assay: apparent Kd, MS2 coat protein; higher = weaker binding; RNA-MaP array; FMN 200 µM where present
Summary of the method: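 Designs on Illumina sequencing-chip clusters, transcribed by stalled E. coli RNA polymerase, were exposed to SNAP-549-labelled MS2 coat protein in doubling steps from 0.7 or 1.5 nM up to 3 µM, without and then with constant ligand. The buffer held 100 mM Tris-HCl pH 7.5, 80 mM KCl, 4 mM MgCl2, BSA, DTT, yeast tRNA and Tween-20. Apparent Kd values are medians of filtered per-cluster binding-curve fits to green signal normalised to red-channel RNA signal and control-cluster median Fmax.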

[1] = designed as: ON switch for flavin mononucleotide, no ligand
[2] = ligand present: flavin mononucleotide, designed as: ON switch for flavin mononucleotide
[3] = designed as: OFF switch for flavin mononucleotide, no ligand
[4] = ligand present: flavin mononucleotide, designed as: OFF switch for flavin mononucleotide

Row | Sequence | apparent Kd [1] [nM] | apparent Kd [2] [nM] | apparent Kd [3] [nM] | apparent Kd [4] [nM]
1 | UGGUACUAGGGAGGAUAUGGGAAGAUACAUGAGGAUCACCCAUGUUUAAGAAUGCCGAGAGGCAACUAGAAGGCCUUAGUACCU | 504 | 20.8 | – | –
2 | UUUUUUGUUGUGAGGAUAUCGUAUUUUUUUUGUUACGAGAAGGCACAUGAGGAUCACCCAUGUUUUUUGAUGUU | – | – | 24.8 | 56.7
3 | CGAGUGUGAGGAUAUCCAGCCGGUGGGAUUACGUCGACGCUGGAGAAGGCACAUGAGGAUCACCCAUGUGGACA | – | – | 111 | 234
4 | AUUUUAUAAUAGAAGGAGGACUUCAUGAGGAUCACCCAUGUGUUAGUACUUAGGAUAUGUAAUAACAUGAGGAUCACCCAUGUC | 38.3 | 43.3 | – | –
5 | GUAGCUAUCGGAGGAUAUCCUUAGCGGAAACGCACAUGAGGAUCACCCAUGUAAAUAAAUAAUUGGGAGAAGGCCGAUAGCUAC | 107 | 16.8 | – | –
6 | AAAUUUAACGAAGGAUAUGCUGACAUGAGGAUCACCCAUGUGUGCCUUGUGUUACUGAUUAGGAAGCAGAAGGUCGUAUACAUA | – | – | 831 | 414
7 | UGCGCUCGGGUGAGGAUAUUAGGACUACAAUUGUAUGAGAAGGCACAUGAGGAUCACCCAUGUGGGUGAGCGCC | – | – | 922 | 420
8 | GAUUAACAUGAGGAUCACCCAUGUGAGGAUAUGAACUUGCCCACUUACCCUUUAGAGUUUAGAAGGCGCAUUUC | – | – | 18.9 | 19
9 | GUAAUUUAUAGAGGAUAUUGACAUGAGGAUCACCCAUGUAUUUGGGAGUGUUCACUGAAUUCUUACGAGAAGGCUAUAAAAUAC | – | – | 307 | 213
10 | AAAUUUAACGAAGGAUAUACAAACAUGAGGAUCACCCAUGUGUGUUUCGUGUUACUGAAAUUCGGGUAGAAGGUCGUAUACAUA | – | – | 23.4 | 18.1
11 | UUGAAGAAUUAAGGAUAUUGAUUACAUAUGUUAAACAUGAGGAUCACCCAUGUGGGUUGCGGUAUCGAGAAGGUAAAUUAAUAG | 115 | 107 | – | –
12 | CACCGUUAGUGAGGAUAUAGUACAUGAGGAUCACCCAUGUAAUAAAUGAGAAUUUCGGAUGUAUGCUAGAAGGCACAAAUCGGC | – | – | 60.4 | 65.8
13 | AACAAACGCCUAGGAUAUCAUACUCGAGCGGUCUGAGAAGGAGGCAAGCUUGGGUCCUCAGCACAUGAGGAUCACCCAUGUAAG | – | – | 303 | 57.2
14 | CUGCUCGUAGAGAAGGCGUGGGCACAUGAGGAUCACCCAUGUCGCAGUACGAGGAUAUUUGCCGGCCCGCCCAAAAUGGCGCGG | 501 | 119 | – | –
15 | UAUUCUAGAUAGGAUAUACUUUAUUUUUUUUUCGUAGAAGGAUCUACAUGAGGAUCACCCAUGUUAACAGCAGU | – | – | 55.5 | 50.8
16 | CAGCGAUAGCUGAACAAUCUAUCUGAGGAUAUUCAGAAUAAACAUGAGGAUCACCCAUGUAAUUGGGAGAAGGCAGAUAGAUUG | 9.19 | 5.48 | – | –
17 | GGUUCGGGAGGAUAUGUUUUUUUUUACAUGAGGAUCACCCAUGUUUUUGUGUUUUUUUUCAUAGAAGGUUUGGGCC | – | – | 39 | 39.3
18 | AUACAUGAGGAUCACCCAUGUAAUUAAUUAACUAGUAAGAUCUAGGAUAUCAGCUCGUUUAGAGCUGAGAAGGAGAUCACAUGU | 36.8 | 15.6 | – | –
19 | UGAUCUCGGGUUAGGAUAUACUGACAACAUAGACAGUAGAAGGAACAUGAGGAUCACCCAUGUGCAUUAACCAU | – | – | 25.1 | 59.3
20 | UAUUCAUACGAAGGAUAUGGUUACAUGAGGAUCACCCAUGUAUGUAUAUUGAUCUAGUUAUUUAACCAGAAGGUCGGGUGUAAA | – | – | 57.3 | 91.3
21 | GCUCAGUAAGGAUAUUAAUGACGCUGUUAUUCAGCGUCAGCUGAGAAGGUACAUGAGGAUCACCCAUGUGGUGA | – | – | 210 | 117
22 | AGCUGUGGCCGAGGAUAUCUGAACCUUCAAACCGAAAUAUAAUCGGACAUGAGGAUCACCCAUGUAGAGAAGGCGGUCUCAGCA | – | – | 12 | 22.6
23 | CCAGAUUUCACAGGAUAUAUUGAUGACAUGAGGAUCACCCAUGUACCGGCAGUAGAAGGGUGAACGCUCGUGACCACGUGCGUG | 253 | 134 | – | –
24 | AUGCUAGUGUGAGGAUAUUAACAUGAGGAUCACCCAUGUUGGAAGUACAUGACAUGAGGUACAUUUAAGAAGGUACAUUAGCAU | – | – | 69 | 77.1
25 | ACGACUGUCAUAGGAUAUGGUUACAUGAGGAUCACCCAUGUCAAGGGUCUAACUAAGUAUAGCUACUAGAAGGAUGAUAGUCGA | – | – | 143 | 116
26 | GCAGCGUAUGUAGGAUAUCGGUCAGUUUCUGACCGAGAAGGACAUGAGGAUCACCCAUGUAAAUUACCGACUUUGUCGGGCUGC | – | – | 6.67 | 8.62
27 | UACAUGAGGAUCACCCAUGUUUUGUCGUGUAUGGUAUUUAUCUAGGAUAUCAAUUUAAUUAUUUAUGAGAAGGAGAAUAUUAAU | – | – | 39.6 | 33.1
28 | GUUGUUUCUGAGGAUAUUAUUUUUUUCGAUUGAUAAGAAGGCAGUACAUGAGGAUCACCCAUGUGGGUUGUUUG | – | – | 54.5 | 164

Row | Sequence | apparent Kd [1] [nM] | apparent Kd [2] [nM] | apparent Kd [3] [nM] | apparent Kd [4] [nM]
29 | ACAUGAGGAUCACCCAUGUGAACAUAGGAUAUUGGUGAUCAGGCGUGUUAUACAGGAUAGGUCUGCGAGAAGGGUGCACGUUGC | 540 | 146 | – | –
30 | UGUAGUUCAGGAUAUGAUGUUUAAUACAUGAGGAUCACCCAUGUAGAUCCUGAAUUAACAUCAGAAGGGAAUAUUU | – | – | 20.7 | 45.2
31 | AGGAAACAUGAGGAUCACCCAUGUAAAAGGUGGGUAGGAUAUGCGAAAAGAAAAAGAAAAGCAGAAGGGCCAAGAA | 101 | 47.4 | – | –
32 | CCAUCAGCGGGCGGAUCGGUUGGACAUGAGGAUCACCCAUGUAGAAGGACCGGUGGAUUCCGGCGGUAGGAUAUACAUUUGGUG | – | – | 9.1 | 16.3
33 | AGAUCCUGAGUCAGGAUAUAGAGGCGGUAGCCUGGCUAGAAGGGACAUGAGGAUCACCCAUGUGGGUUCUUGCC | – | – | 12.5 | 17.4
34 | AUUUCGUCAGGAUAUCCUAGUAAUUGUUUCAUAUUUACGAAGGAGAAGGGACAUGAGGAUCACCCAUGUUGGUC | – | – | 58.7 | 130
35 | UGCAUUACUUAGAAGGGAUAUAUAUAAUUUUAAUCAGGAUAUAGAUACAAUACAACAUGAGGACAUGAGGAUCACCCAUGUAUU | 19.9 | 14 | – | –
36 | UUAUAAAGUGUGAGGAUAUGCUGGUCGAUAGAUCAGCAGAAGGCACAUGAGGAUCACCCAUGUAAUAUAUUUUA | – | – | 52.1 | 222
37 | GGUCCACGAGGAUAUCGAUUAUAGUACAUGAGGAUCACCCAUGUUGUCCAGGUUUCGUUUCGAGAAGGCGUGGGUU | – | – | 88.4 | 52.6
38 | UUGGACGUCGUAGGAUAUGUAGGAUAUUCCUACAUGAGGAUCACCCAUGUUGACAUGGAAGAAGGAUAGAAGGACGAUGUCCAU | 624 | 81.5 | – | –
39 | AUUUUACAUGAGGAUCACCCAUGUUUUGGCGGGUCAGGAUAUAGAUCGGAUGAGUUCUGGCUAGAAGGGACAUGUA | 54 | 106 | – | –
40 | UUUUUUAUCGUAGGAUAUAGGUUGAAUAAUAGACUAGAAGGACGUGACAUGAGGAUCACCCAUGUUUUUUAAGUGUCGAAGUGU | 26.9 | 25.7 | – | –
41 | AGCUGUGGCCGAGGAUAUCUAACUUCAAUAACCGAAAUAUAAUCGGACAUGAGGAUCACCCAUGUAGAGAAGGCGGUCUCAGCA | – | – | 15.2 | 20.1
42 | AUUAUUGACGUAGGAUAUUGUUACAUGAGGAUCACCCAUGUUAUUUGGGAACUAGGAAUAUUUUACAAGAAGGACGUUGUUAAA | 74.9 | 92.1 | – | –
43 | CCUAUGUGAGGAUAUGGUGUUGGCCACAGGGAAAAGGUCCUCCAGAAGGCACAUGAGGAUCACCCAUGUCGUGA | – | – | 84.6 | 158
44 | GGCUCAUUUACAUUAAUGUGCUGACAGGAUAUCCACGGCGGUUCCUACAUGAGGAUCACCCAUGUGGAGAAGGGUCGCUAAUGG | – | – | 12.4 | 18.9
45 | UCGCUGCGAGGAUAUACAUGAGGAUCACCCAUGUGCGGGUCCGGGUUUUCGUCCAUUAGUAGAAGGCGCAGUGA | – | – | 369 | 46.5
46 | AGUACUCAAAGAGUACCAAUACGAACAUGAGGAUCACCCAUGUAGGAUAUGCUACUCAAAGAGUAGCAGAAGGACAUGUGCCUA | – | – | 18.2 | 82.3
47 | AACGGGUGGGUAGGAUAUGGCUAUGUCUCAUUGCUAGAAGGACCAGCUGCUACAUGAGGAUCACCCAUGUCGUAGUGCACCCAC | 93.2 | 24.5 | – | –
48 | AAGGAGUGAGGAUAUGCUGCUCGUCACUUGCGUGAUGAGUAGCAGAAGGCACAUGAGGAUCACCCAUGUAAAAA | – | – | 41.5 | 49.7
49 | UUUAUAUUCAGAGGAUAUUAAUGUUGUAUAAUAUAAGAAGGCUGUUUGUUUUGUAAAGUUAUUAUACAUGAGGAUCACCCAUGU | 20.6 | 16.9 | – | –
50 | CCUUUGAAGAUCCUAGUUUUCGACAUGAGGAUCACCCAUGUGCAGGAUAUCGUGCCAGUGAUGUGCGAGAAGGGCAGUCUCUGC | – | – | 110 | 112
51 | UGACCCAUGACAUGAGAUGACAUGAGGAUCACCCAUGUGUACAAGGAUAUGUUGGUCGACGAUCGGCAGAAGGUGUAAUGGGAU | – | – | 56.6 | 282
52 | UAUUAGUGAGGAUAUGAGUCGUAGAACAAUAGUACUACGUCUCAGAAGGUACAUGAGGAUCACCCAUGUUCCUC | – | – | 19 | 22.8
53 | CGCUGUCACGCAGGAUAUGCAUUGGAUUACAAUGCAGAAGGGCGAUUACAUGAGGAUCACCCAUGUGUUGACAGUGAAGAAGAG | 1240 | 80.6 | – | –
54 | CGCAACUUUUCUCAUGUAAACAUGAGGAUCACCCAUGUAAUGAGAAGGAGGAGGAAGAGAGAAUCCUAGGAUAUCAGAGUUGCG | – | – | 7.12 | 6.01
55 | AAAAAACAUGAGGAUCACCCAUGUAAAAAAAAUGGAGGAUAUUGGAAAAAAAAAAAAAAACGAGAAGGCUAAAAAA | 84.4 | 71.1 | – | –
